Data published in ChEMBL document CHEMBL1145501, “Effect of macrolide usage on emergence of erythromycin-resistant Campylobacter isolates in chickens” (2007).
Converted amounts (≈) assume the structure as drawn. The source made the active and inactive calls. No cut-off for these calls is given here.

What was measured:
[1] = tested on: Campylobacter jejuni; experiment: Antimicrobial activity against Campylobacter jejuni 700819 by agar dilution method; assay type: functional
Summary of the method: (§1)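 Erythromycin MIC by agar dilution per CLSI (formerly NCCLS). Strains were grown on Mueller-Hinton agar or in MH broth at 42°C under microaerobic conditions. MH media were supplemented with various amounts of Ery.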

[2] = tested on: Campylobacter jejuni; experiment: Antimicrobial activity against Campylobacter jejuni 700819 with cmeB mutation by agar dilution method; assay type: functional
Summary of the method: (§2)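 cmeB knockouts were made by biphasic natural transformation, using genomic DNA of 11168B (cmeB::kan) as donor. Transformants were selected on 30 μg/ml kanamycin and the insertion confirmed by PCR. The isogenic mutants were then MIC-tested by agar dilution on MH medium at 42°C under microaerobic conditions.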

[3] = tested on: Campylobacter jejuni; experiment: Antimicrobial activity against Campylobacter jejuni S3B by agar dilution method; assay type: functional; summary of the method: as §1
[4] = tested on: Campylobacter jejuni; experiment: Antimicrobial activity against Campylobacter jejuni S3B with cmeB mutation by agar dilution method; assay type: functional; summary of the method: as §2
[5] = tested on: Campylobacter coli; experiment: Antimicrobial activity against Campylobacter coli RN14B by agar dilution method; assay type: functional; summary of the method: as §1
[6] = tested on: Campylobacter coli; experiment: Antimicrobial activity against Campylobacter coli RN14B with cmeB mutation by agar dilution method; assay type: functional; summary of the method: as §2
[7] = tested on: Campylobacter coli; experiment: Antimicrobial activity against Campylobacter coli MR32D by agar dilution method; assay type: functional; summary of the method: as §1
[8] = tested on: Campylobacter coli; experiment: Antimicrobial activity against Campylobacter coli AW-II-35 by agar dilution method; assay type: functional
Summary of the method: (§3)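 MIC by CLSI agar dilution. Campylobacter was grown on Mueller-Hinton medium at 42°C under microaerobic conditions. Ery-resistant mutants were selected either in vitro, by plating late-log antibiotic-free broth cultures on MH agar with 2, 4 or 8 μg/ml Ery for 2 days, or from tylosin-exposed chickens.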

[9] = tested on: Campylobacter jejuni; experiment: Antimicrobial activity against Campylobacter jejuni S3BE2-2 mutant by agar dilution method; assay type: functional; summary of the method: as §3
[10] = tested on: Campylobacter jejuni; experiment: Antimicrobial activity against Campylobacter jejuni S3BE2-2 mutant with cmeB mutation by agar dilution method; assay type: functional; summary of the method: as §2
[11] = tested on: Campylobacter jejuni; experiment: Antimicrobial activity against Campylobacter jejuni S3BE4-1 mutant by agar dilution method; assay type: functional; summary of the method: as §3
[12] = tested on: Campylobacter jejuni; experiment: Antimicrobial activity against Campylobacter jejuni S3BE4-2 mutant by agar dilution method; assay type: functional; summary of the method: as §3
[13] = tested on: Campylobacter jejuni; experiment: Antimicrobial activity against Campylobacter jejuni S3BE4-3 mutant by agar dilution method; assay type: functional; summary of the method: as §3
[14] = tested on: Campylobacter jejuni; experiment: Antimicrobial activity against Campylobacter jejuni S3BE8-1 mutant by agar dilution method; assay type: functional; summary of the method: as §3
[15] = tested on: Campylobacter coli; experiment: Antimicrobial activity against Campylobacter coli RN14BE4-2 mutant by agar dilution method; assay type: functional; summary of the method: as §3
[16] = tested on: Campylobacter coli; experiment: Antimicrobial activity against Campylobacter coli RN14BE4-2/A2074G and cmeB mutation by agar dilution method; assay type: functional; summary of the method: as §2
[17] = tested on: Campylobacter coli; experiment: Antimicrobial activity against Campylobacter coli RN14BE4-3 mutant by agar dilution method; assay type: functional; summary of the method: as §3
[18] = tested on: Campylobacter coli; experiment: Antimicrobial activity against Campylobacter coli RN14BE4-3 mutant with cmeB mutation by agar dilution method; assay type: functional; summary of the method: as §2
[19] = tested on: Campylobacter coli; experiment: Antimicrobial activity against Campylobacter coli RN14BE8-1 mutant by agar dilution method; assay type: functional; summary of the method: as §3
[20] = tested on: Campylobacter coli; experiment: Antimicrobial activity against Campylobacter coli RN14BE8-2 mutant by agar dilution method; assay type: functional; summary of the method: as §3
[21] = tested on: Campylobacter coli; experiment: Antimicrobial activity against Campylobacter coli RN14BE8-3 mutant by agar dilution method; assay type: functional; summary of the method: as §3
[22] = tested on: Campylobacter coli; experiment: Antimicrobial activity against Campylobacter coli MR32DE4-1 mutant by agar dilution method; assay type: functional; summary of the method: as §3
[23] = tested on: Campylobacter jejuni; experiment: Antimicrobial activity against Campylobacter jejuni 700819 mutant 3 with cmeB mutation by agar dilution method; assay type: functional; summary of the method: as §2
[24] = tested on: Campylobacter jejuni; experiment: Antimicrobial activity against Campylobacter jejuni 700819 mutant 4 by agar dilution method; assay type: functional; summary of the method: as §3
[25] = tested on: Campylobacter jejuni; experiment: Antimicrobial activity against Campylobacter jejuni 700819 mutant 4/A2074G and cmeB mutation by agar dilution method; assay type: functional; summary of the method: as §2
[26] = tested on: Campylobacter jejuni; experiment: Antimicrobial activity against Campylobacter jejuni 700819 mutant 5 by agar dilution method; assay type: functional; summary of the method: as §3
[27] = tested on: Campylobacter jejuni; experiment: Antimicrobial activity against Campylobacter jejuni 700819 mutant 5/A2074G and cmeB mutation by agar dilution method; assay type: functional; summary of the method: as §2
[28] = tested on: Campylobacter jejuni; experiment: Antimicrobial activity against Campylobacter jejuni 700819 mutant 6 by agar dilution method; assay type: functional; summary of the method: as §3
[29] = tested on: Campylobacter jejuni; experiment: Antimicrobial activity against Campylobacter jejuni 700819 mutant 6/A2074G and cmeB mutation by agar dilution method; assay type: functional; summary of the method: as §2
[30] = tested on: Campylobacter jejuni; experiment: Antimicrobial activity against Campylobacter jejuni 700819 mutant 7 by agar dilution method; assay type: functional; summary of the method: as §3
[31] = tested on: Campylobacter jejuni; experiment: Antimicrobial activity against Campylobacter jejuni 700819 mutant 7 with cmeB mutation by agar dilution method; assay type: functional; summary of the method: as §2
[32] = tested on: Campylobacter jejuni; experiment: Antimicrobial activity against Campylobacter jejuni 700819 mutant 8 by agar dilution method; assay type: functional; summary of the method: as §3
[33] = tested on: Campylobacter jejuni; experiment: Antimicrobial activity against Campylobacter jejuni 700819 mutant 8 with cmeB mutation by agar dilution method; assay type: functional; summary of the method: as §2
[34] = tested on: Campylobacter jejuni; experiment: Antimicrobial activity against Campylobacter jejuni 700819 mutant 9 by agar dilution method; assay type: functional; summary of the method: as §3
[35] = tested on: Campylobacter jejuni; experiment: Antimicrobial activity against Campylobacter jejuni 700819 mutant 9 with cmeB mutation by agar dilution method; assay type: functional; summary of the method: as §2
[36] = tested on: Campylobacter jejuni; experiment: Antimicrobial activity against Campylobacter jejuni 700819 mutant 10 by agar dilution method; assay type: functional; summary of the method: as §3
[37] = tested on: Campylobacter jejuni; experiment: Antimicrobial activity against Campylobacter jejuni 700819 mutant 10 with cmeB mutation by agar dilution method; assay type: functional; summary of the method: as §2
[38] = tested on: Campylobacter jejuni; experiment: Antimicrobial activity against Campylobacter jejuni 700819 mutant 11 by agar dilution method; assay type: functional; summary of the method: as §3
[39] = tested on: Campylobacter jejuni; experiment: Antimicrobial activity against Campylobacter jejuni 700819 mutant 11 with cmeB mutation by agar dilution method; assay type: functional; summary of the method: as §2
[40] = tested on: Campylobacter jejuni; experiment: Antimicrobial activity against Campylobacter jejuni 700819 mutant 12 by agar dilution method; assay type: functional; summary of the method: as §3
[41] = tested on: Campylobacter jejuni; experiment: Antimicrobial activity against Campylobacter jejuni 700819 mutant 12 with cmeB mutation by agar dilution method; assay type: functional; summary of the method: as §2
[42] = tested on: Campylobacter coli; experiment: Antimicrobial activity against Campylobacter coli AW-ll-35/AW-ll-37 mutant in chickens assessed as reduction in colonization; assay type: functional, organism-based
Summary of the method: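 Campylobacter-free broiler chickens were orally dosed with a mixed C. coli AW-II-35 + AW-II-37 culture (10⁷ CFU/bird). Five days later one group received tylosin in drinking water (0.53 g/liter, about 110 mg/kg/day) for 3 days; a parallel group was left untreated. Cloacal swabs were serially plated on selective MH, counted after 48 h at 42°C, and compared by t test on log₁₀ CFU/g feces (P<0.01).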

[43] = tested on: Campylobacter jejuni; experiment: Effect on Campylobacter jejuni 700819 mutant colonization at 8 ug/ml; assay type: functional, organism-based
Summary of the method: (§4)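 Chickens colonized with C. jejuni were sampled by cloacal swabs. Serial dilutions were plated on selective MH agar with and without 8 μg/ml Ery and counted after 48 h at 42°C under microaerobic conditions, giving the Ery-nonsusceptible fraction per bird. Detection limit was about 100 CFU/g feces.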

[44] = tested on: Campylobacter coli; experiment: Antimicrobial activity against Campylobacter coli AW-II-37 by agar dilution method; assay type: functional; summary of the method: as §3
[45] = tested on: Campylobacter coli; experiment: Antimicrobial activity against Campylobacter coli MR32DE8-1 mutant by agar dilution method; assay type: functional; summary of the method: as §3
[46] = tested on: Campylobacter jejuni; experiment: Antimicrobial activity against Campylobacter jejuni 700819 mutant 1 by agar dilution method; assay type: functional; summary of the method: as §3
[47] = tested on: Campylobacter jejuni; experiment: Antimicrobial activity against Campylobacter jejuni 700819 mutant 1 with cmeB mutation by agar dilution method; assay type: functional; summary of the method: as §2
[48] = tested on: Campylobacter jejuni; experiment: Antimicrobial activity against Campylobacter jejuni 700819 mutant 2 by agar dilution method; assay type: functional; summary of the method: as §3
[49] = tested on: Campylobacter jejuni; experiment: Antimicrobial activity against Campylobacter jejuni 700819 mutant 2 with cmeB mutation by agar dilution method; assay type: functional; summary of the method: as §2
[50] = tested on: Campylobacter jejuni; experiment: Antimicrobial activity against Campylobacter jejuni 700819 mutant 3 by agar dilution method; assay type: functional; summary of the method: as §3
[51] = tested on: Campylobacter jejuni; experiment: Effect on Campylobacter jejuni S3B mutant colonization at 8 ug/ml; assay type: functional, organism-based; summary of the method: as §4

Question: Which results are given for CC[C@H]1OC(=O)[C@H](C)[C@@H](O[C@H]2C[C@@](C)(OC)[C@@H](O)[C@H](C)O2)[C@H](C)[C@@H](O[C@@H]2O[C@H](C)C[C@H](N(C)C)[C@H]2O)[C@](C)(O)C[C@@H](C)C(=O)[C@H](C)[C@@H](O)[C@]1(C)O [ERYTHROMYCIN]?
Answer: MIC [1]: 2 µg/mL (≈ 2.73 µM); MIC [2]: 0.125 µg/mL (≈ 0.17 µM); MIC [3]: 2 µg/mL (≈ 2.73 µM); MIC [4]: 1 µg/mL (≈ 1.36 µM); MIC [5]: 2 µg/mL (≈ 2.73 µM); MIC [6]: 0.125 µg/mL (≈ 0.17 µM); MIC [7]: 2 µg/mL (≈ 2.73 µM); MIC [8]: 0.125 µg/mL (≈ 0.17 µM); MIC [9]: 256 µg/mL (≈ 349 µM); MIC [10]: 0.125 µg/mL (≈ 0.17 µM); MIC [11]: 32 µg/mL (≈ 43.6 µM); MIC [12]: 32 µg/mL (≈ 43.6 µM); MIC [13]: 128 µg/mL (≈ 174 µM); MIC [14]: 256 µg/mL (≈ 349 µM); MIC [15]: 8 µg/mL (≈ 10.9 µM); MIC [16]: 0.125 µg/mL (≈ 0.17 µM); MIC [17]: 32 µg/mL (≈ 43.6 µM); MIC [18]: 0.125 µg/mL (≈ 0.17 µM); MIC [19]: 32 µg/mL (≈ 43.6 µM); MIC [20]: 32 µg/mL (≈ 43.6 µM); MIC [21]: 32 µg/mL (≈ 43.6 µM); MIC [22]: 8 µg/mL (≈ 10.9 µM); MIC [23]: 0.25 µg/mL (≈ 0.341 µM); MIC [24]: > 512 µg/mL; MIC [25]: 32 µg/mL (≈ 43.6 µM); MIC [26]: > 512 µg/mL; MIC [27]: 32 µg/mL (≈ 43.6 µM); MIC [28]: > 512 µg/mL; MIC [29]: 32 µg/mL (≈ 43.6 µM); MIC [30]: 8 µg/mL (≈ 10.9 µM); MIC [31]: 0.25 µg/mL (≈ 0.341 µM); MIC [32]: 16 µg/mL (≈ 21.8 µM); MIC [33]: 0.25 µg/mL (≈ 0.341 µM); MIC [34]: 32 µg/mL (≈ 43.6 µM); MIC [35]: 0.25 µg/mL (≈ 0.341 µM); MIC [36]: 8 µg/mL (≈ 10.9 µM); MIC [37]: 0.125 µg/mL (≈ 0.17 µM); MIC [38]: 8 µg/mL (≈ 10.9 µM); MIC [39]: 0.25 µg/mL (≈ 0.341 µM); MIC [40]: 8 µg/mL (≈ 10.9 µM); MIC [41]: 0.25 µg/mL (≈ 0.341 µM); Activity [42]: Active; Activity [43]: Active; MIC [44]: 0.125 µg/mL (≈ 0.17 µM); MIC [45]: 32 µg/mL (≈ 43.6 µM); MIC [46]: 8 µg/mL (≈ 10.9 µM); MIC [47]: 0.25 µg/mL (≈ 0.341 µM); MIC [48]: 8 µg/mL (≈ 10.9 µM); MIC [49]: 0.125 µg/mL (≈ 0.17 µM); MIC [50]: 32 µg/mL (≈ 43.6 µM); Activity [51]: Active
